# Activity calls are given as the source filed them.
# What was measured:
# [1] = molecular target: Cannabinoid receptor 1 (Homo sapiens) (UniProt P21554); experiment: Antagonist activity at CB1 receptor expressed in SKNSH cells at 100 nM by ELISA relative to control; type: functional, cell-based; set-up: scale not given: the % may be the effect or the level left
# [2] = molecular target: Beta-2 adrenergic receptor (Homo sapiens) (UniProt P07550); experiment: Antagonist activity at beta2 adrenergic receptor expressed in SKNSH cells assessed as blockade of isoproterenol-induced increase in antibody recognition at 100 nM by ELISA relative to control; type: functional, cell-based; set-up: scale not given: the % may be the effect or the level left
# Sequence of Beta-2 adrenergic receptor (Homo sapiens) (P07550 whole entry, looked up): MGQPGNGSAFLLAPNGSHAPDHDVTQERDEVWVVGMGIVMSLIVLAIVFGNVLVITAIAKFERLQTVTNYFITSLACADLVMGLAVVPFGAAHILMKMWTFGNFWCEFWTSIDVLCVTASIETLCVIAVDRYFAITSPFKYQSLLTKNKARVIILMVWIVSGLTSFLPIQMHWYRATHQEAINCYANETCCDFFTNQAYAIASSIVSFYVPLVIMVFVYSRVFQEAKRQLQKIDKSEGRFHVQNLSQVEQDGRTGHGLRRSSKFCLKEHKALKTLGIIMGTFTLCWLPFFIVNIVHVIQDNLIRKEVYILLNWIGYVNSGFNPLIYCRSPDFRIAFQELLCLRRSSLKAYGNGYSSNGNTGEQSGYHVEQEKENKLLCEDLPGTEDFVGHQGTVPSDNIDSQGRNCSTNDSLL
# [3] = molecular target: Cannabinoid receptor 2 (Homo sapiens) (UniProt P34972); experiment: Antagonist activity at CB2 receptor expressed in HEK293 cells assessed as blockade of Hu210-mediated decrease in secreted alkaline phosphatase activity at 1 uM after 6 hrs relative to control; type: functional, cell-based
# Sequence of Cannabinoid receptor 2 (Homo sapiens) (P34972 whole entry): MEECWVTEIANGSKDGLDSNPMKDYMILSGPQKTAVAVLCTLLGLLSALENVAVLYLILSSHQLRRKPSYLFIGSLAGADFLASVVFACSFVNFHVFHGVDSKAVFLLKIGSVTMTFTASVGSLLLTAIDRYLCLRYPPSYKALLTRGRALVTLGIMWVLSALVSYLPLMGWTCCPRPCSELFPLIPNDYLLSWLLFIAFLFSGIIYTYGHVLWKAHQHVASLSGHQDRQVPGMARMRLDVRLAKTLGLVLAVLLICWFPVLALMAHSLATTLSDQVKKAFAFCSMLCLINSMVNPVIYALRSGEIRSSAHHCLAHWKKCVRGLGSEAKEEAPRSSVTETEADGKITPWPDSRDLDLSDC
# Method in brief: (§1)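 HEK-293 cells transiently co-transfected with pCRE-SeAP and a Flag-tagged receptor, 30,000 cells/well on poly-L-lysine. They were serum-starved 16–18 h, then exposed 6 h in serum-free medium to 10 μM forskolin (omitted for β2) plus the receptor agonist (100 nM), with or without peptide (1 μM). Heat-treated supernatant SeAP was read by CSPD chemiluminescence. Mean ± SEM, n = 6.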
# [4] = molecular target: Cannabinoid receptor 2 (Homo sapiens) (UniProt P34972); experiment: Antagonist activity at CB2 receptor expressed in SKNSH cells at 100 nM by ELISA relative to control; type: functional, cell-based; set-up: scale not given: the % may be the effect or the level left
# [5] = molecular target: T1, Type-2 angiotensin II receptor (Homo sapiens) (UniProt P50052); experiment: Antagonist activity at AT2 angiotensin receptor expressed in SKNSH cells at 100 nM by ELISA; type: functional, cell-based; set-up: scale not given: the % may be the effect or the level left
# T1 sequence (whole entry): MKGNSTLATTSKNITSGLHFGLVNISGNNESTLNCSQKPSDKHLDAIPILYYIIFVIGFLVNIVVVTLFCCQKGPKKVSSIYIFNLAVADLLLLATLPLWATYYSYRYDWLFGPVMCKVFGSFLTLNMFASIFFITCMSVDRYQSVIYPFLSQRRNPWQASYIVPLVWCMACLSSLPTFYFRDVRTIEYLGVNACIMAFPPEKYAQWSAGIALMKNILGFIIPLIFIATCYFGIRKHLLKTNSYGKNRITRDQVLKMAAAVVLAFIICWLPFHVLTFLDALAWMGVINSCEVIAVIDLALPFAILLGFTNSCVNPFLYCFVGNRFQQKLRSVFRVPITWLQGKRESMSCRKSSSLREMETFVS
# Rattus norvegicus = experiment: Antihyperalgesic effects in Wistar rat assessed as reduction of carrageenan-induced paw pressure at 5 ug/kg, intrathecal after 3 hrs; type: functional, organism-based
# Method in brief: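 Male Wistar rats (200 g) received carrageenan 200 μg/paw intraplantar in saline into the right hind paw. Peptide was given at the same time: intraplantar 10 μg/paw, intrathecal 0.5 or 5 μg/kg, or oral 50 or 100 μg/kg; saline-treated rats served as controls. Paw-pressure withdrawal threshold (force ramp 16 g/s) was read at 0 and 3 h. n = 6–8.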
# [6] = molecular target: T2, Type-1 angiotensin II receptor (Homo sapiens) (UniProt P30556); experiment: Antagonist activity at AT1 angiotensin receptor expressed in HEK293 cells assessed as blockade of angiotensin 2-mediated decrease in secreted alkaline phosphatase activity at 1 uM after 6 hrs relative to control; type: functional, cell-based; method in brief: as §1
# T2 sequence (whole entry): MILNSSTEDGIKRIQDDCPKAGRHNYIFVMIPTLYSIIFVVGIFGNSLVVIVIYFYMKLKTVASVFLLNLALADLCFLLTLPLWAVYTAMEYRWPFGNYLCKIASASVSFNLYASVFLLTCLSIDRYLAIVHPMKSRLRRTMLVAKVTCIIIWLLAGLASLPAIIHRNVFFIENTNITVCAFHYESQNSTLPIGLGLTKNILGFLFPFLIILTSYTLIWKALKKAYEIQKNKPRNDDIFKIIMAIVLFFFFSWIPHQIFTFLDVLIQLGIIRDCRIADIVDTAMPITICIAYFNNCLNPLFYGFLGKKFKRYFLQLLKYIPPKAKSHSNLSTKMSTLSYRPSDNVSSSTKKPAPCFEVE
# [7] = molecular target: Delta-type opioid receptor (Homo sapiens) (UniProt P41143); experiment: Antagonist activity at delta opioid receptor expressed in HEK293 cells assessed as blockade of secreted alkaline phosphatase activity at 1 uM after 6 hrs relative to control; type: functional, cell-based; method in brief: as §1
# Sequence of Delta-type opioid receptor (Homo sapiens) (P41143 whole entry): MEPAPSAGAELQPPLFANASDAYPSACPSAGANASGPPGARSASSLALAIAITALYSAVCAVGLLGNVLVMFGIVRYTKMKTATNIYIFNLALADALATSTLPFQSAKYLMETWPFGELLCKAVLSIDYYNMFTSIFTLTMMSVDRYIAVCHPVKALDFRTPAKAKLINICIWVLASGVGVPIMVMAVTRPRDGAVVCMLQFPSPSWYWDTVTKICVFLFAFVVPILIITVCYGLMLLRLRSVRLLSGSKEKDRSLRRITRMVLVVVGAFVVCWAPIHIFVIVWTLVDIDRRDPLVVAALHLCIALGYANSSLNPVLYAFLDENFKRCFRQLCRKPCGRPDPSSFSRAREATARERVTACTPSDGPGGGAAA
# [8] = molecular target: Beta-2 adrenergic receptor (Homo sapiens) (UniProt P07550); experiment: Antagonist activity at beta2 adrenergic receptor expressed in SKNSH cells at 100 nM by ELISA relative to control; type: functional, cell-based; set-up: scale not given: the % may be the effect or the level left
# [9] = molecular target: Cannabinoid receptor 1 (Homo sapiens) (UniProt P21554); experiment: Antagonist activity at CB1 receptor expressed in SKNSH cells assessed as blockade of Hu210-induced increase in antibody recognition at 100 nM by ELISA relative to control; type: functional, cell-based; set-up: scale not given: the % may be the effect or the level left
# [10] = molecular target: Cannabinoid receptor 1 (Homo sapiens) (UniProt P21554); experiment: Antagonist activity at flag tagged recombinant CB1 receptor expressed in HEK293 cells assessed as blockade of Hu210-induced increase in phospho ERK1/2 level; type: functional, cell-based
# Method in brief: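 HEK-293 cells expressing Flag-tagged CB1 (2 × 10⁶ cells/well) were stimulated for 5 min with 100 nM Hu-210, with or without 10 μM antagonist. Phospho-ERK1/2 was quantified relative to untreated cells (100%). Mean ± SE of triplicate experiments.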
# [11] = molecular target: Mu-type opioid receptor (Homo sapiens) (UniProt P35372); experiment: Antagonist activity at mu opioid receptor expressed in SKNSH cells assessed as blockade of DAMGO-induced increase in antibody recognition at 100 nM by ELISA relative to control; type: functional, cell-based; set-up: scale not given: the % may be the effect or the level left
# Sequence of Mu-type opioid receptor (Homo sapiens) (P35372 whole entry): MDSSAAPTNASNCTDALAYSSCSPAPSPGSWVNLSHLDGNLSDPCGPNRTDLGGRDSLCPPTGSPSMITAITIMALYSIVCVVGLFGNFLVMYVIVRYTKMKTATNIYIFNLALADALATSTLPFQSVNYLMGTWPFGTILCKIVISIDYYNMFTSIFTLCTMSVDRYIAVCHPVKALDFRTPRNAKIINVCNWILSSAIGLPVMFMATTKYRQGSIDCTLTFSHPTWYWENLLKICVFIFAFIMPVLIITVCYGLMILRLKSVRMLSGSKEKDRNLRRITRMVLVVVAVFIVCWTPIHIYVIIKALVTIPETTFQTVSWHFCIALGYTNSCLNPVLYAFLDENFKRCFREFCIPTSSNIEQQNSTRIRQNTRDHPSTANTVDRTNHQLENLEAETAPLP
# [12] = molecular target: T3, B2 bradykinin receptor (Homo sapiens) (UniProt P30411); experiment: Antagonist activity at B2 bradykinin receptor expressed in SKNSH cells assessed as blockade of bradykinin-induced increase in antibody recognition at 100 nM by ELISA; type: functional, cell-based; set-up: scale not given: the % may be the effect or the level left
# T3 sequence (whole entry): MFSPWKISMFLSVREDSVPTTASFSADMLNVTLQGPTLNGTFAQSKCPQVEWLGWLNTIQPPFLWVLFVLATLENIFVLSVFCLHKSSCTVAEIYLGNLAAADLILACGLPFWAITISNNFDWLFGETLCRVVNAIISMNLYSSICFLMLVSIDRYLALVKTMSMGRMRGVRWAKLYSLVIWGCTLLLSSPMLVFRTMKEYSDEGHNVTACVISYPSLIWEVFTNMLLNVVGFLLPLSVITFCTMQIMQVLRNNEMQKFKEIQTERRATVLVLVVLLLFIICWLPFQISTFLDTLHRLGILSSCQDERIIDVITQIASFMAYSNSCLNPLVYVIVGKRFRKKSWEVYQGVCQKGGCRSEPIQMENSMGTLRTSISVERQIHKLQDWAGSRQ
# [13] = molecular target: Mu-type opioid receptor (Homo sapiens) (UniProt P35372); experiment: Antagonist activity at mu opioid receptor expressed in SKNSH cells at 100 nM by ELISA relative to control; type: functional, cell-based; set-up: scale not given: the % may be the effect or the level left
# [14] = molecular target: T1, Type-2 angiotensin II receptor (Homo sapiens); experiment: Antagonist activity at AT2 angiotensin receptor expressed in SKNSH cells assessed as blockade of angiotensin 2-induced increase in antibody recognition at 100 nM by ELISA; type: functional, cell-based; set-up: scale not given: the % may be the effect or the level left
# Sequence of Cannabinoid receptor 1 (Homo sapiens) (P21554 whole entry): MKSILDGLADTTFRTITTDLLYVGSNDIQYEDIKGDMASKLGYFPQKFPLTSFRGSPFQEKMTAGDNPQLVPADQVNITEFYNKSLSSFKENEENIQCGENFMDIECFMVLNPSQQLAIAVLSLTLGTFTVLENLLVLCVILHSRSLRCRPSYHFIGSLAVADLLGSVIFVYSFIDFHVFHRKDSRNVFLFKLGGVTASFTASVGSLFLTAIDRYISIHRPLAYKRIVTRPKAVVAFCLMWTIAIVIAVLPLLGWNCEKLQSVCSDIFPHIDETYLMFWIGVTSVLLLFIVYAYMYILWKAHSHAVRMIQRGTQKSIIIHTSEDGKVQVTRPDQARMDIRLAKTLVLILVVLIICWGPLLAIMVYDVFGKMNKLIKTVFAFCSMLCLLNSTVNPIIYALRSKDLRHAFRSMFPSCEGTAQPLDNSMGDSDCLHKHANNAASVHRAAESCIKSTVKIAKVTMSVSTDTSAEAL
compound,measurement,setting,value
CC(C)C[C@H](NC(=O)[C@H](Cc1ccccc1)NC(=O)[C@H](CCCCN)NC(=O)[C@H](Cc1ccccc1)NC(=O)[C@H](CC(N)=O)NC(=O)[C@@H](NC(=O)[C@@H]1CCCN1)C(C)C)C(=O)N[C@@H](CO)C(=O)N[C@@H](Cc1cnc[nH]1)C(=O)O [HEMOPRESSIN],Activity,[1],72%
same,Activity,[2],157%
same,Activity,[3],0.85
same,Activity,[4],103%
same,Activity,[5],100%
same,Activity,Rattus norvegicus,Active
same,Activity,[6],1.02
same,Activity,[7],0.9
same,Activity,[8],104%
same,Activity,[9],102%
same,Activity,[10],Active
same,Activity,[11],141%
same,Activity,[12],149%
same,Activity,[13],106%
same,Activity,[14],137%

# — ChEMBL document CHEMBL1156534, “Hemopressin is an inverse agonist of CB1 cannabinoid receptors” (Proc Natl Acad Sci U S A, 2007)
